# The source made the active and inactive calls. The calls are words filed in the database; no cut-off is given here.
# Molecular target: T1, Toll-like receptor 7 (Homo sapiens, UniProt Q9NYK1)
# T1 sequence (Q9NYK1 whole entry): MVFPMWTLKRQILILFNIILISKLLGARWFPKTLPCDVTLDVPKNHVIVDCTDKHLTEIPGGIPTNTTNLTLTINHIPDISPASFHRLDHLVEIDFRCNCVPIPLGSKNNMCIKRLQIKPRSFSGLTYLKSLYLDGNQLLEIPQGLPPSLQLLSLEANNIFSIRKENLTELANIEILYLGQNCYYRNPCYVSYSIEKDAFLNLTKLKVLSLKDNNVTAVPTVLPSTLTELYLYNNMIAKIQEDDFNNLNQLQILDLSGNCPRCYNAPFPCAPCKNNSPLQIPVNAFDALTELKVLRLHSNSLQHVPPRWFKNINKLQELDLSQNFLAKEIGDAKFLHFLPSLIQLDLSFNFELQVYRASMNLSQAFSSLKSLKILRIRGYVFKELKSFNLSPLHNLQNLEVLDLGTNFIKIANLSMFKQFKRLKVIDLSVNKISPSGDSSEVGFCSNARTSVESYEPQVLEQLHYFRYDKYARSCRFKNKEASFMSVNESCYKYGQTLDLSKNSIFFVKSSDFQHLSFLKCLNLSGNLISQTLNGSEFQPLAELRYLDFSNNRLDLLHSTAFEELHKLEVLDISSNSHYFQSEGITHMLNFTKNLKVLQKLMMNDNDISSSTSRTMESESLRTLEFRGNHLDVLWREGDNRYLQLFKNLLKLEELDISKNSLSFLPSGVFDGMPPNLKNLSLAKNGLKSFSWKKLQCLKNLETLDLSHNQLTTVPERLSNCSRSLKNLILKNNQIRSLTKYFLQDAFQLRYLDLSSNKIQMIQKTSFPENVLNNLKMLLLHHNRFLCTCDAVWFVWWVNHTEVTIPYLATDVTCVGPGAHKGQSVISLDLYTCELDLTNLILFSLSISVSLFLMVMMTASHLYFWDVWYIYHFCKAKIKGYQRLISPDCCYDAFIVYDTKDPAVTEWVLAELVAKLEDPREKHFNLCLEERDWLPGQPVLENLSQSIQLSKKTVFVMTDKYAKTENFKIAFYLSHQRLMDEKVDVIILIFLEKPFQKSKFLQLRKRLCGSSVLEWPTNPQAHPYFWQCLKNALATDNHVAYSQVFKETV
# Assay: Agonist activity at human TLR7 expressed in HEK293 cells incubated for 6 hrs by luciferase reporter gene assay
# Format: cell-based
# Conditions: not given
# Summary of the method: (§1)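 HEK293 stably carrying NF-κB-firefly luciferase reporter plus human TLR7 (best resiquimod-responding clone), maintained under puromycin/blasticidin. 25 000 cells per well in DMEM with 3% FCS.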
row,Compound,EC50 [nM]
1,COc1ccc(CCc2cnc3c(N)nc4cc(/C=C/P(=O)(O)O)ccc4c3c2)c(C)c1,150
2,COc1ccc(CCc2cnc3c(N)nc4cc(C(=O)P(=O)(O)O)ccc4c3c2)c(C)c1,5600
3,Cc1ccc2c(c1)nc(N)c1ncc(CCc3ccc(OCCOCCOCCP(=O)(O)O)cc3C)cc12,3100

# Molecular target: T2, Toll-like receptor 8 (Homo sapiens) (UniProt Q9NR97)
# T2 sequence (whole entry): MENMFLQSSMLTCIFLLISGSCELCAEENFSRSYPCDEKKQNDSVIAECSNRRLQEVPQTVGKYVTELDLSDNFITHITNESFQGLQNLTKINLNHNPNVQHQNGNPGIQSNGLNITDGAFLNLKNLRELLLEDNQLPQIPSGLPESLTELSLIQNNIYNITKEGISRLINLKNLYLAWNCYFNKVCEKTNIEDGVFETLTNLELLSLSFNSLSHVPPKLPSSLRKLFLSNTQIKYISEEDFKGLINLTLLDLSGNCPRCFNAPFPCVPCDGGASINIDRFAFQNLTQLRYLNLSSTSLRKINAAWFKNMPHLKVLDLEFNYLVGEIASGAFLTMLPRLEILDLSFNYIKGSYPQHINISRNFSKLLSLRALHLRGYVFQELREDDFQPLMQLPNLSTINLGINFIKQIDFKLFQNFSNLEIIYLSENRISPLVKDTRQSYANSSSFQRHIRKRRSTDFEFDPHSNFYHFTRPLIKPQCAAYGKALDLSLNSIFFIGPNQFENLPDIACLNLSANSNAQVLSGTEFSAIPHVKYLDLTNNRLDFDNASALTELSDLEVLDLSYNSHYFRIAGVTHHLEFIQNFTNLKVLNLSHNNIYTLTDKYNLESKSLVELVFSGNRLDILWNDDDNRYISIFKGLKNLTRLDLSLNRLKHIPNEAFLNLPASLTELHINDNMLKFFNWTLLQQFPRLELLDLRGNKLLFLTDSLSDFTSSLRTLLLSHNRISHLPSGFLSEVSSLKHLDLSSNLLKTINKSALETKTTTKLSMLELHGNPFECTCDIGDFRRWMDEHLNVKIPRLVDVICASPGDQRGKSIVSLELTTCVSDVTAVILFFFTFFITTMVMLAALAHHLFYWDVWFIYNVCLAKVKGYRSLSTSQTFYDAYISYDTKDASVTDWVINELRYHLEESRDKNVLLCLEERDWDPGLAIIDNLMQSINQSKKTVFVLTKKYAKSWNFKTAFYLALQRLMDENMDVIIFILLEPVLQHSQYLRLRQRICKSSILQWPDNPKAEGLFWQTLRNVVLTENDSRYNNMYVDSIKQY
# Assay: Agonist activity at human TLR8 expressed in HEK293 cells up to 30 uM incubated for 6 hrs by luciferase reporter gene assay relative to resiquimod
# Format: cell-based
# Conditions: not given
row,Compound,Activity [%]
1,COc1ccc(CCc2cnc3c(N)nc4cc(C(=O)C(F)(F)P(=O)(O)O)ccc4c3c2)c(C)c1,< 5
2,COc1ccc(CCc2cnc3c(N)nc4cc(/C=C(\F)P(=O)(O)O)ccc4c3c2)c(C)c1,< 5
3,Cc1cc(OCCCP(=O)(O)O)ccc1CCc1cnc2c(N)nc3cc(CCC(=O)O)ccc3c2c1,< 5
4,COc1ccc(CCc2cnc3c(N)nc4cc(/C=C/P(=O)(O)O)ccc4c3c2)c(C)c1,< 5
5,COc1ccc(CCc2cnc3c(N)nc4cc(C(=O)P(=O)(O)O)ccc4c3c2)c(C)c1,< 5
6,Cc1ccc2c(c1)nc(N)c1ncc(CCc3ccc(OCCOCCOCCP(=O)(O)O)cc3C)cc12,< 5
7,Cc1ccc2c(c1)nc(N)c1ncc(CCc3ccc(OCCCC(F)(F)P(=O)(O)O)cc3C)cc12,< 5
8,COc1ccc(CCc2cnc3c(N)nc4cc(CCP(=O)(O)O)ccc4c3c2)c(C)c1,< 5

# Molecular target: T3, Toll-like receptor 7 (Homo sapiens) (UniProt Q9NYK1)
# T3 sequence (whole entry): T1 sequence (Q9NYK1 whole entry)
# Assay: Agonist activity at TLR7 in human PBMC assessed as IL-6 level in supernatant after 18 hrs
# Conditions: not given
# Summary of the method: (§2)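 Isolated human PBMCs washed in PBS, resuspended in RPMI1640 with 10% heat-inactivated FBS, pyruvate, HEPES, at 1 × 10⁶ cells/mL. Compounds as in-situ sodium salts from 10 mM aqueous stocks, 3-fold 10-point dilutions from 30 μM.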
row,Compound,Activity [pg/mL]
1,CCOCc1nc2c(N)nc3ccccc3c2n1CC(C)(C)O,12500

# Molecular target: T4, Toll-like receptor 7 (Mus musculus, UniProt P58681)
# T4 sequence (P58681 whole entry): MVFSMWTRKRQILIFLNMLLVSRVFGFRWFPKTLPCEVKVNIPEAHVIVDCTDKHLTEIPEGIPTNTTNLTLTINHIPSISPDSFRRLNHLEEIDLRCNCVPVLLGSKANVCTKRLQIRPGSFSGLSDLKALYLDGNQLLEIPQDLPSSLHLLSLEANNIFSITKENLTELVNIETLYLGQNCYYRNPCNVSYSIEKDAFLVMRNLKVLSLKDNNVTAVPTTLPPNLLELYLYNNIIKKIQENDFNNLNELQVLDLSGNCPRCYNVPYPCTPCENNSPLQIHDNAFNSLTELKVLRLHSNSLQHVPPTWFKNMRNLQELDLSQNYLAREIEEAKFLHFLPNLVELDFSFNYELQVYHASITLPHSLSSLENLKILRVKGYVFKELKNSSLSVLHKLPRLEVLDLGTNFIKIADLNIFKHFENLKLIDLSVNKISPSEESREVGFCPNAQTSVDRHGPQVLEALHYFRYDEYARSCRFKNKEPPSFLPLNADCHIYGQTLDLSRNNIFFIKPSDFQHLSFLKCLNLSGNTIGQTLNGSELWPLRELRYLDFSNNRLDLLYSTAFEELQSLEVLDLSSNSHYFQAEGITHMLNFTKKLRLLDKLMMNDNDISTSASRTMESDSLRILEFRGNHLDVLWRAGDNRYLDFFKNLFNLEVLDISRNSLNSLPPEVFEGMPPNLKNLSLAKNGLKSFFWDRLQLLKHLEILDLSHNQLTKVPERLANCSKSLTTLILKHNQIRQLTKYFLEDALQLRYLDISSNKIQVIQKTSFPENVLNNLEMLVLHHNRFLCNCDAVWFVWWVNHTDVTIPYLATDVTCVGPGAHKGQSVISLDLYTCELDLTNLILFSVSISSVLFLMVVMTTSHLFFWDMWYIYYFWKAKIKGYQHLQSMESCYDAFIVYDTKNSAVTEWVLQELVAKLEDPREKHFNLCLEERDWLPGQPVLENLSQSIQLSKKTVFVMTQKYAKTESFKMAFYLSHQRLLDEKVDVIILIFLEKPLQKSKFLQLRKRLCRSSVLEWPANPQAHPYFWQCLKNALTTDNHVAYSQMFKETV
# Assay: Agonist activity at TLR7 in Balb/c mouse splenocytes assessed as induction of IL-6 secretion in supernatant after 18 hrs
# Format: cell-based
# Conditions: not given
# Summary of the method: (§3)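 Spleens from female BALB/c mice (6−10 weeks), single-cell suspension, RBC lysis; 5 × 10⁵ splenocytes per well in RPMI 1640 with 10% FCS, 2-ME. Compounds as sodium salts (1 equiv NaOH) from 10 mM water stocks, 3-fold 10-point dilutions from 30 μM.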
row,Compound,EC50 [nM]
1,COc1ccc(CCc2cnc3c(N)nc4cc(C(=O)C(F)(F)P(=O)(O)O)ccc4c3c2)c(C)c1,3400
2,COc1ccc(CCc2cnc3c(N)nc4cc(/C=C(\F)P(=O)(O)O)ccc4c3c2)c(C)c1,570
3,Cc1cc(OCCCP(=O)(O)O)ccc1CCc1cnc2c(N)nc3cc(CCC(=O)O)ccc3c2c1,310
4,COc1ccc(CCc2cnc3c(N)nc4cc(/C=C/P(=O)(O)O)ccc4c3c2)c(C)c1,2500
5,COc1ccc(CCc2cnc3c(N)nc4cc(C(=O)P(=O)(O)O)ccc4c3c2)c(C)c1,14000
6,Cc1ccc2c(c1)nc(N)c1ncc(CCc3ccc(OCCOCCOCCP(=O)(O)O)cc3C)cc12,3600
7,Cc1ccc2c(c1)nc(N)c1ncc(CCc3ccc(OCCCC(F)(F)P(=O)(O)O)cc3C)cc12,3200
8,COc1ccc(CCc2cnc3c(N)nc4cc(CCP(=O)(O)O)ccc4c3c2)c(C)c1,130

# Molecular target: T3, Toll-like receptor 7 (Homo sapiens)
# Assay: Agonist activity at human TLR7 expressed in HEK293 cells incubated for 6 hrs by luciferase reporter gene assay relative to resiquimod
# Format: cell-based
# Conditions: not given
# Summary of the method: as §1
row,Compound,%max [%]
1,COc1ccc(CCc2cnc3c(N)nc4cc(C(=O)P(=O)(O)O)ccc4c3c2)c(C)c1,112
2,Cc1ccc2c(c1)nc(N)c1ncc(CCc3ccc(OCCOCCOCCP(=O)(O)O)cc3C)cc12,94

# Molecular target: T5, Toll-like receptor 7 (Mus musculus) (UniProt P58681)
# T5 sequence (whole entry): T4 sequence (P58681 whole entry)
# Assay: Agonist activity at TLR7 in Balb/c mouse splenocytes assessed as induction of IL-6 secretion in supernatant after 18 hrs relative to resiquimod
# Format: cell-based
# Conditions: not given
# Summary of the method: as §3
row,Compound,%max [%]
1,COc1ccc(CCc2cnc3c(N)nc4cc(C(=O)C(F)(F)P(=O)(O)O)ccc4c3c2)c(C)c1,100
2,COc1ccc(CCc2cnc3c(N)nc4cc(/C=C(\F)P(=O)(O)O)ccc4c3c2)c(C)c1,220
3,Cc1cc(OCCCP(=O)(O)O)ccc1CCc1cnc2c(N)nc3cc(CCC(=O)O)ccc3c2c1,100
4,COc1ccc(CCc2cnc3c(N)nc4cc(/C=C/P(=O)(O)O)ccc4c3c2)c(C)c1,81
5,COc1ccc(CCc2cnc3c(N)nc4cc(C(=O)P(=O)(O)O)ccc4c3c2)c(C)c1,117
6,Cc1ccc2c(c1)nc(N)c1ncc(CCc3ccc(OCCOCCOCCP(=O)(O)O)cc3C)cc12,83
7,Cc1ccc2c(c1)nc(N)c1ncc(CCc3ccc(OCCCC(F)(F)P(=O)(O)O)cc3C)cc12,47
8,COc1ccc(CCc2cnc3c(N)nc4cc(CCP(=O)(O)O)ccc4c3c2)c(C)c1,124

# Molecular target: T1, Toll-like receptor 7
# Assay: Agonist activity at TLR7 in human PBMC assessed as induction of IL-6 secretion in supernatant after 18 hrs
# Conditions: not given
# Summary of the method: as §2
row,Compound,EC50
1,COc1ccc(CCc2cnc3c(N)nc4cc(C(=O)P(=O)(O)O)ccc4c3c2)c(C)c1,Not Active

# Same assay, conditions: read-out: EC50
row,Compound,EC50 [nM]
1,COc1ccc(CCc2cnc3c(N)nc4cc(C(=O)C(F)(F)P(=O)(O)O)ccc4c3c2)c(C)c1,7800
2,COc1ccc(CCc2cnc3c(N)nc4cc(/C=C(\F)P(=O)(O)O)ccc4c3c2)c(C)c1,3400
3,Cc1cc(OCCCP(=O)(O)O)ccc1CCc1cnc2c(N)nc3cc(CCC(=O)O)ccc3c2c1,290
4,COc1ccc(CCc2cnc3c(N)nc4cc(/C=C/P(=O)(O)O)ccc4c3c2)c(C)c1,1700
5,Cc1ccc2c(c1)nc(N)c1ncc(CCc3ccc(OCCOCCOCCP(=O)(O)O)cc3C)cc12,8200
6,Cc1ccc2c(c1)nc(N)c1ncc(CCc3ccc(OCCCC(F)(F)P(=O)(O)O)cc3C)cc12,1600
7,COc1ccc(CCc2cnc3c(N)nc4cc(CCP(=O)(O)O)ccc4c3c2)c(C)c1,400

# Molecular target: T5, Toll-like receptor 7 (Mus musculus)
# Assay: Agonist activity at TLR7 in Balb/c mouse splenocytes assessed as IL-6 level in supernatant after 18 hrs
# Format: cell-based
# Conditions: not given
# Summary of the method: as §3
row,Compound,Activity [pg/mL]
1,CCOCc1nc2c(N)nc3ccccc3c2n1CC(C)(C)O,600

# Molecular target: T3, Toll-like receptor 7 (Homo sapiens)
# Assay: Agonist activity at TLR7 in human PBMC assessed as induction of IL-6 secretion in supernatant after 18 hrs relative to resiquimod
# Format: cell-based
# Conditions: not given
# Summary of the method: as §2
row,Compound,%max
1,COc1ccc(CCc2cnc3c(N)nc4cc(C(=O)P(=O)(O)O)ccc4c3c2)c(C)c1,inactive
2,Cc1ccc2c(c1)nc(N)c1ncc(CCc3ccc(OCCOCCOCCP(=O)(O)O)cc3C)cc12,55%

# — ChEMBL document CHEMBL3826928, “Incorporation of Phosphonate into Benzonaphthyridine Toll-like Receptor 7 Agonists for Adsorption to Aluminum Hydroxide” (J Med Chem, 2016)
